Results: ChEMBL document CHEMBL2311422, “Studies on synthesis, stability, release and pharmacodynamic profile of a novel diacerein-thymol prodrug” (Bioorg Med Chem Lett, 2013)
One block for each compound: values may come before it. Calls of active or inactive are those of the source. No cut-off for these calls is given here.

Assays:
Rattus norvegicus [1] = assay: Antiarthritic activity in Wistar rat assessed as inhibition of FCA-induced subcutaneous inflammation of tibio-torsal joint at 5 mg/kg, po administered on day 13 post FCA-challenge measured on day 28 by hematoxylin and eosin staining method relative to control; format: functional, organism-based; set-up: dose 5 mg/kg
How it was run: (§1)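 Male Wistar rats, arthritis induced by sub-plantar FCA and oral dosing on days 13–28. Animals sacrificed on day 28. Ankle joints fixed 24 h in 10% buffered formalin, decalcified in 5% formic acid, paraffin-embedded and sectioned at 5 μm. H&E-stained sections read by light microscopy for synovial hyperplasia, pannus, joint-space destruction, inflammatory cell infiltration and synovitis.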

Rattus norvegicus [2] = assay: Antiinflammatory activity in Wistar rat assessed as inhibition of FCA-induced paw edema at 5 mg/kg, po administered on days 13 post FCA-challenge measured up to days 28 relative to control; format: functional
How it was run: (§2)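 Male Wistar rats (200–250 g), n = 6 per group. Complete Freund's adjuvant, 0.1 ml, injected sub-plantar into left hind paw on day 1. Oral dosing as 0.25% sodium CMC suspension, days 13–28. Body weight, joint diameter (digital vernier caliper) and paw volume (plethysmometer) recorded on days 0, 3, 7, 12, 15, 19, 21 and 28. Edema inhibition = 1 − (Vt/Vc) × 100, using mean relative paw-volume change versus arthritic controls. Mean ± SEM; two-way ANOVA with Bonferroni post test.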

Rattus norvegicus [3] = assay: Antiarthritic activity against FCA-induced arthritis in Wistar rat assessed as reduction in joint diameter at 5 mg/kg, po administered from day 13 post FCA-challenge measured from day 15 to day 28 relative to control; format: functional, organism-based; set-up: dose 5 mg/kg; how it was run: as §2
Rattus norvegicus [4] = assay: Antiarthritic activity against FCA-induced arthritis in Wistar rat assessed as increase in body weight at 5 mg/kg, po administered from day 13 post FCA-challenge measured after 28 days relative to control; format: functional, organism-based; set-up: dose 5 mg/kg; how it was run: as §2
[5] = n-octanol-phosphate buffer distribution coefficient, log P of the compound at pH 7.4; format: physicochemical
How it was run: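 Shake-flask partitioning between n-octanol and phosphate buffer pH 7.4, with UV spectrophotometric quantification.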

Rattus norvegicus [6] = assay: Gastrointestinal toxicity against fasted Wistar rat assessed as ulcer index at 50 mg/kg, po (reference value: 1.78 +/- 0.6); format: organism-based; set-up: dose 50 mg/kg, route oral; details: in vivo
Rattus norvegicus [7] = assay: Antiinflammatory activity in Wistar rat assessed as inhibition of FCA-induced paw edema at 2.04 mg/kg, po administered on days 13 post FCA-challenge measured up to days 28 relative to control; format: functional; how it was run: as §2
Rattus norvegicus [8] = assay: Antiarthritic activity against FCA-induced arthritis in Wistar rat assessed as reduction in joint diameter at 2.04 mg/kg, po administered from day 13 post FCA-challenge measured up to day 28 relative to control; format: functional, organism-based; set-up: dose 2.04 mg/kg; how it was run: as §2
Rattus norvegicus [9] = assay: Antiarthritic activity against FCA-induced arthritis in Wistar rat assessed as increase in body weight at 2.04 mg/kg, po administered from day 13 post FCA-challenge measured after 28 days relative to control; format: functional, organism-based; set-up: dose 2.04 mg/kg; how it was run: as §2
Rattus norvegicus [10] = assay: Gastrointestinal toxicity against fasted Wistar rat assessed as ulcer index at 20.4 mg/kg, po (reference value: 1.78 +/- 0.6); format: organism-based; set-up: dose 20.4 mg/kg, route oral; details: in vivo
Rattus norvegicus [11] = assay: Antiarthritic activity in Wistar rat assessed as inhibition of FCA-induced subcutaneous inflammation of tibio-torsal joint at 2.04 mg/kg, po administered on day 13 post FCA-challenge measured on day 28 by hematoxylin and eosin staining method relative to control; format: functional, organism-based; set-up: dose 2.04 mg/kg; how it was run: as §1
Rattus norvegicus [12] = assay: Antiinflammatory activity in Wistar rat assessed as inhibition of FCA-induced paw edema at 6.8 mg/kg, po administered on days 13 post FCA-challenge measured up to days 28 relative to control; format: functional; how it was run: as §2
Rattus norvegicus [13] = assay: Antiarthritic activity against FCA-induced arthritis in Wistar rat assessed as reduction in joint diameter at 6.8 mg/kg, po administered from day 13 post FCA-challenge measured up to day 28 relative to control; format: functional, organism-based; set-up: dose 6.8 mg/kg; how it was run: as §2
Rattus norvegicus [14] = assay: Antiarthritic activity against FCA-induced arthritis in Wistar rat assessed as increase in body weight at 6.8 mg/kg, po administered from day 13 post FCA-challenge measured after 28 days relative to control; format: functional, organism-based; set-up: dose 6.8 mg/kg; how it was run: as §2
[15] = Chemical stability in HCl buffer up to 3 hrs at pH 1.2; format: physicochemical; details: pH 1.2, 3 h
How it was run: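 10 mg prodrug in 100 ml HCl buffer pH 1.2, held at 37 ± 1 °C with occasional stirring. 5 ml aliquots withdrawn over 0–180 min, each replaced with fresh buffer. Samples read directly by UV at 232 nm (intact prodrug) and 259 nm (released diacerein). Triplicate runs.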

[16] = Prodrug conversion in phosphate buffer assessed as diacerein released after 30 mins at pH 7.4; format: physicochemical; details: pH 7.4, 0.5 h
How it was run: (§3)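 Same procedure in phosphate buffer pH 7.4 at 37 °C, followed over 4.5 h. UV read at 230 nm (prodrug remaining) and 258 nm (diacerein released). First-order rate constants taken from plots; mean K and SD from three readings, with half-life derived from these.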

[17] = Half life in phosphate buffer at pH 7.4; format: physicochemical; how it was run: as §3
[18] = Half life in Wistar rat small intestine homogenate; format: ADME, tissue-based
How it was run: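 Small intestine from an ether-anaesthetized male Wistar rat, homogenized with its contents and diluted to half with phosphate buffer pH 7.4. Prodrug stock 0.8 ml plus homogenate 0.2 ml, 37 °C for 4.5 h. Centrifuged and filtered, then UV read at 230 nm (prodrug) and 258 nm (diacerein) against phosphate buffer blank. First-order K averaged over three readings.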

Stomach = assay: Metabolic stability in Wistar rat stomach homogenate over 4.5 hrs; format: ADME, tissue-based; details: tissue homogenate
How it was run: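 Rat stomach homogenized with its contents and diluted to half with HCl buffer pH 1.2. Prodrug stock 100 μg/ml in HCl buffer; 0.8 ml stock plus 0.2 ml homogenate incubated at 37 °C. Samples centrifuged at 10,000 rpm, 4 °C, 10 min, then filtered. UV read at 232/259 nm against HCl buffer blank; quantified from calibration curves.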

Rattus norvegicus [19] = assay: Gastrointestinal toxicity against fasted Wistar rat assessed as ulcer index at 68 mg/kg, po (reference value: 1.78 +/- 0.6); format: organism-based; set-up: dose 68 mg/kg, route oral; details: in vivo
Rattus norvegicus [20] = assay: Antiarthritic activity in Wistar rat assessed as inhibition of FCA-induced mononuclear cell infiltration in synovial tissue of tibio-torsal joint at 6.8 mg/kg, po administered on day 13 post FCA-challenge measured on day 28 by hematoxylin and eosin staining method relative to control; format: functional, organism-based; set-up: dose 6.8 mg/kg; how it was run: as §1
Rattus norvegicus [21] = assay: Antiarthritic activity in Wistar rat assessed as inhibition of FCA-induced inflammatory cell infiltration in subcutaneous tissue of tibio-torsal joint at 6.8 mg/kg, po administered on day 13 post FCA-challenge measured on day 28 by hematoxylin and eosin staining method relative to control; format: functional, organism-based; set-up: dose 6.8 mg/kg; how it was run: as §1
[22] = Chemical stability in HCl buffer over 3 hrs at pH 1.2; details: pH 1.2, 3 h

logD [5]: 0.46
Structure (SMILES): CC(=O)Oc1cccc2c1C(=O)c1c(OC(C)=O)cc(C(=O)O)cc1C2=O [DIACEREIN]
inhibition (Rattus norvegicus [1]): inactive
inhibition in vivo at 5 mg/kg (Rattus norvegicus [2]): 56.9%
Activity (Rattus norvegicus [3]): Active
Activity (Rattus norvegicus [4]): Active
UI (Rattus norvegicus [6]): 6.03

Structure (SMILES): Cc1ccc(C(C)C)c(O)c1 [THYMOL]
inhibition in vivo at 2.04 mg/kg (Rattus norvegicus [7]): 9.1%
Activity (Rattus norvegicus [8]): Active
Activity (Rattus norvegicus [9]): inactive
UI (Rattus norvegicus [10]): 1.98
inhibition (Rattus norvegicus [11]): inactive

Stability [15]: Stable
Drug metabolism [16]: Active
logD [5]: 0.565
half-life [17]: 3.22 h
half-life [18]: 2.8 h
Stability (Stomach): Stable
Stability [22]: Stable
Structure (SMILES): CC(=O)Oc1cccc2c1C(=O)c1c(OC(C)=O)cc(C(=O)Oc3cc(C)ccc3C(C)C)cc1C2=O
inhibition in vivo at 6.8 mg/kg (Rattus norvegicus [12]): 78.9%
Activity (Rattus norvegicus [13]): Active
Activity (Rattus norvegicus [14]): Active
UI (Rattus norvegicus [19]): 4.17
inhibition (Rattus norvegicus [20]): inactive
inhibition (Rattus norvegicus [21]): Active
